Bioassay records (PubChem)
An excerpt weighted towards active compounds, which were near 1.5% of everything screened.
EBI2 block: EBI2 receptor antagonists, beta-arrestin recruitment, primary screen, cell-based, luminescence, 7a,25-OHC stimulation, uHTS | G-protein coupled receptor 183 (Homo sapiens), P32249 | 7a,25-OHC stimulated | inhibition, % at 5 µM | hit rate 0.81% among 360,000 | AID 651636, 2012; in the data active = inhibition above about 38%;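 note: enzyme fragment complementation signal reports receptor beta-arrestin coupling in cells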
Target sequence (P32249 whole entry, looked up, the tested form may be a part): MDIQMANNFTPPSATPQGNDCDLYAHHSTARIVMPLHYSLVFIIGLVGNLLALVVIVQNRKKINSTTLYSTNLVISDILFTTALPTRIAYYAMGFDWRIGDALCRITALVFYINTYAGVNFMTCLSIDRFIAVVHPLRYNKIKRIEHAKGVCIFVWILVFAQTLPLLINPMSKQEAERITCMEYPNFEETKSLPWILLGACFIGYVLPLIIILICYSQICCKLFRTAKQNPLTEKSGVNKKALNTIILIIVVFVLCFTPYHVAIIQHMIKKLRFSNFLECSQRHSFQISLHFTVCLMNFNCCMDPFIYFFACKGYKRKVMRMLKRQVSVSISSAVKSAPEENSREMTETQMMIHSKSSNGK
APJ antag: antagonists of human apelin receptor APJ, primary screen, CHO-K1 cells, beta-arrestin complementation, luminescence | P35414 | inhibition, % at 20 µM | hit rate 0.32% among 330,000;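 active = inhibition above about 40% at 20 µM, limit read from the data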;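 note: cells challenged with 10 nM apelin-13 agonist together with compound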
CCR6 antagonist: CCR6 receptor antagonists, primary screen, cell-based, CHO-K1, luminescence, beta-arrestin, uHTS. CHO-K1 CCR6 PathHunter beta-arrestin, CCL20-stimulated. C-C chemokine receptor type 6 (Homo sapiens), P51684. inhibition, % at 20 µM. hit rate 0.49% among 340,000;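 active = compounds whose inhibition of the agonist-driven luminescence signal at 20 µM reaches about 50%, limit read from the data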;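 note: cells stimulated with CCL20 at 14 nM final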
APJ ag: agonists of human apelin receptor APJ, primary screen, CHO-K1 cells, PathHunter beta-arrestin, luminescence | P35414 | 0% DMSO wells, 100% apelin | activation, % at 20 µM | hit rate 0.11% among 330,000 | AID 2520, 2010;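 active = activation more than six SD over the plate average, tested at 20 µM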
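assay system = CHO-K1 APJ beta-arrestin complementation cell line | input = cell density 1000 per well | dosing = compound 20 µM once, DMSO 1% | timing = compound 90 min 25 °C, reagent 1 h | measured by = luminescence from split beta-galactosidase complementation, Galacton Star/Emerald II substrate | read-out basis = APJ agonist activity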
CXCR6 block: CXCR6 receptor inhibitors, primary screen, cell-based, beta-arrestin, luminescence, CHO-K1 PathHunter, 1536-well. C-X-C chemokine receptor type 6 (Homo sapiens), O00574. inhibition, % at 20 µM. hit rate 0.36% among 360,000. AID 602244, 2012; in the data active = inhibition above about 34%, passing the limit was not always enough;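 note: antagonist mode with CXCL16 agonist at 10 nM final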
EBI2 antag conf: EBI2 antagonist hit retest, beta-arrestin, confirmation, cell-based, single concentration, luminescence, 7a,25-OHC stimulation; shares compounds with EBI2 block; inhibition, % at 5 µM; 7a,25-OHC antagonism; AID 651997, 2013; hit rate 29% among 2,400;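 active = inhibition of at least 50%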
EBI2 agonist: EBI2 agonist activity of antagonist hits, confirmation, counter-screen for EBI2 antagonist project, cell-based, single concentration, agonist mode, luminescence; AID 652000, 2013; activation, % at 5 µM; EBI2-expressing cells, 60 min; 0% vehicle, 100% 7α,25-dihydroxycholesterol control; shares compounds with EBI2 block; 2,400 tested, under 10 active;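 active = activation of at least 50%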
bGal counter: E. coli beta-galactosidase enzyme inhibition, confirmation, counter-screen for EBI2 antagonist project, biochemical, luminescence, single concentration; inhibition, % at 5 µM; hit rate 1% among 2,400; purified beta-galactosidase, luminescent Galacton Star, 15 min; shares compounds with EBI2 block; AID 652176, 2013;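 active = replicate-average signal at least 3 plate SD below neutral wells, shown as high inhibition, flagging enzyme-inhibiting false positives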;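 note: higher means stronger loss of beta-gal luminescence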
Numbers stand for hits; . = inactive; / = no result shown.

SMILES	EBI2 block	APJ antag	CCR6 antagonist	APJ ag	CXCR6 block	EBI2 antag conf	EBI2 agonist	bGal counter
Cc1ccc(NC(=O)CSc2nc3ccc(Nc4nc(N5CCOCC5)nc(N5CCOCC5)n4)cc3s2)cc1	.	.	.	.	.	/	/	/
CCc1nc2ccc(C(=O)NCCOc3ccc(OC)cc3)cn2c1N(C)CCCc1ccccc1	58	/	/	/	.	.	.	.
CC1=NOC(=O)/C1=C\c1ccc(-c2ccc(Br)cc2C(=O)O)o1	.	.	.	.	.	/	/	/
CCOC(=O)N1CCN(C(=O)c2cc3cc(F)ccc3[nH]2)CC1	81	.	.	.	.	53	.	.
N#Cc1c(-c2ccccc2)c(-c2ccccc2)nn(CC(=O)NNC(=O)Nc2ccc(Cl)c(Cl)c2)c1=O	79.3	.	.	.	.	.	.	.
COc1ccc([C@H]2CC(=O)C=C(c3ccc(C)c(F)c3)C2)cc1	52.9	.	.	.	.	.	.	.
CCc1ccc(NC(=O)c2ccc(F)c(S(=O)(=O)N(CC)c3ccccc3)c2)cc1	44.7	.	.	.	.	.	.	.
O=C(COc1ccc2ccccc2c1)N1CCN(C(=O)c2ccc([N+](=O)[O-])cc2)CC1	94	.	.	.	.	76	.	.
CCOc1ccccc1N(C(=O)c1snc(C(N)=O)c1N)C(C(=O)NC1CCCC1)c1ccco1 (stereo unspecified)	.	.	.	.	.	/	/	/
Cc1ccc(N(C(=O)c2snc(C(N)=O)c2N)C(C(=O)NC2CCCC2)c2ccco2)cc1 (stereo unspecified)	55.6	.	.	.	.	.	.	.
CCc1ccc2c(c1)NC(=O)C2(C)Cc1ccccc1 (stereo unspecified)	.	/	/	/	.	/	/	/
CCOC(=O)C1CCN(C(=O)c2cc3cc(F)ccc3[nH]2)CC1	62	.	.	.	.	.	.	.
O=C(Cc1ccccc1)N1CCN(C(=O)c2ccc([N+](=O)[O-])cc2)CC1	.	.	.	.	.	/	/	/
COC(=O)c1ccncc1C(=O)Nc1ccc(Oc2ncc(C(F)(F)F)cc2Cl)cc1	.	.	.	.	.	/	/	/
Cn1nc(C2CC2)cc1NC(=O)C1(C)CCN1C(=O)CC(c1ccccc1)c1ccccc1 (stereo unspecified)	.	/	/	/	.	/	/	/
CCOC(=O)C1(Cc2ccc(Cl)cc2)CCN(C(C)Cc2ccc(O)c(OC)c2)CC1 (stereo unspecified)	47	.	.	.	.	.	.	.
CC(=O)NC(c1cccc(F)c1)c1nc(-c2cccc(C(F)(F)F)c2)cs1 (stereo unspecified)	.	/	/	/	.	/	/	/
Cc1ccc(C(=O)NC(=S)NNC(=O)c2ccccc2)cc1	.	.	.	.	.	/	/	/
COc1ccccc1N1CCN(S(=O)(=O)c2ccc3nc(-c4ccccc4)[nH]c3c2)CC1	53.3	.	.	.	.	.	.	.
O=C(CCSc1ccc(Cl)cc1)NC12CC3CC(CC(C3)C1)C2	54	.	.	.	.	.	.	.
COc1cc(CN2CCCCC2C(=O)Nc2ccc(Oc3ccccc3)nc2)ccc1O (stereo unspecified)	87	.	.	.	.	50	.	.
Cn1c(SCC(=O)N2CC(=O)Nc3ccccc32)nnc1C(F)(F)F	.	.	.	.	.	/	/	/
Cc1cccc(C)c1OCc1nnc(SCC(=O)Nc2ccc(N3CCOCC3)cc2)o1	.	.	.	.	.	/	/	/
S=C(NCC1CCCO1)N1CCN(c2nc(-c3ccccc3)cs2)CC1 (stereo unspecified)	40	.	.	.	.	.	.	.
Cc1ccc(N(C(=O)c2snc(C(N)=O)c2N)C(C(=O)NC2CCCC2)c2ccc(C)o2)cc1 (stereo unspecified)	67.8	.	.	.	.	69.9	.	.
SMILES	EBI2 block	APJ antag	CCR6 antagonist	APJ ag	CXCR6 block	EBI2 antag conf	EBI2 agonist	bGal counter
Cc1cccc(C)c1NC(=O)C1c2ccccc2OCC(=O)N1CCCN1CCOCC1 (stereo unspecified)	.	/	/	/	.	/	/	/
NCCCC[C@H]1CNC(=O)C(=O)N1CCC12CC3CC(CC(C3)C1)C2	.	.	.	.	.	/	/	/
O=S(=O)(c1ccc(Cl)cc1)N1CCC(N2CCOCC2)CC1	.	.	.	.	.	/	/	/
CCN1C(=O)C(=O)N(CC(=O)N2CCN(c3ccccc3)CC2)C1=O	.	.	.	.	.	/	/	/
CCOC(=O)N1CCN(C(=O)c2cc3cc(Cl)ccc3[nH]2)CC1	93	.	.	.	.	73	.	.
Cc1ccc(N2CCN(c3ccc(C)cc3)C2c2ccncc2)cc1	51.4	.	.	.	.	.	.	.
COc1ccccc1C1=CC(=O)C[C@H](c2ccc(Cl)cc2)C1	.	.	.	.	.	/	/	/
CCNC(=S)N1CCN(c2ccc([N+](=O)[O-])cc2)CC1	.	.	.	.	.	/	/	/
C=C1C[C@@H]2C[C@@H]2CN(S(=O)(=O)c2ccc(C)cc2)[C@@H]1c1ccco1	.	/	/	/	.	/	/	/
CN(C)C(=O)C#Cc1ccccc1	.	.	.	.	.	/	/	/
COC(=O)[C@@H](NC(=O)c1ccc2c(c1)S(=O)(=O)c1ccccc1C2=O)C(C)C	.	.	.	.	.	/	/	/
CC1CCCC(NC(=O)CN(C)CC(=O)Nc2ccc(F)cc2)C1C (stereo unspecified)	.	.	.	.	.	/	/	/
CC(c1nc2ccccc2c(=O)[nH]1)N1CCN(S(=O)(=O)c2ccc(F)c(Cl)c2)CC1 (stereo unspecified)	59	/	/	/	.	.	.	.
Cc1cccc(N2CCN(c3cccc(C)c3)C2c2cccnc2)c1	.	.	.	.	.	/	/	/
Cc1ccc(OCC(=O)N2CCN(C(=O)CCC3CCCC3)CC2)cc1	81	.	.	.	.	61	.	.
Cc1c(CCOC(=O)c2ccc(Cl)cc2Cl)sc[n+]1CC(=O)c1ccc(Br)cc1	.	.	.	.	.	/	/	/
CCCCNc1c(-c2cccc(-c3ccc(OC)cc3)c2)nc2cc(C)ccn12	.	.	.	.	.	/	/	/
